Publication PMC9075506 (RSC Advances, 2019)
Read-outs that look alike come from different tables or passages of the source.

Legend:
[1] = Pharmacokinetic study in 6-OHDA-induced PD rats after oral administration; assay type: in vivo; details: rat, plasma
[2] = assay type: in vitro ADME, rat; details: n = 3; for Stability, autosampler (20 °C, 4 h), RE: processed rat plasma; for Stability, long-term (−80 °C, 30 d), RE / Stability, short-term (4 °C, 48 h), RE / Stability, three freeze–thaw cycles, RE: rat plasma
Procedure, shortened: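 Plasma (50 μL) precipitated with methanol/acetonitrile (1:1) containing internal standard (10 ng mL−1), vortexed 3 min, centrifuged 12 000 g for 10 min. Supernatant was run on C18 UFLC with a 0.1% formic acid/acetonitrile gradient at 0.5 mL min−1, detected by positive-ESI MRM. Quantified by analyte/IS peak-area ratio against a 1/x2-weighted linear calibration; accuracy given as RE (%).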

[3] = Pharmacokinetic study in sham rats after oral administration of PLA; assay type: in vivo; details: rat, plasma, 50 mg/kg
[4] = normal rats, oral administration of PLA, tissue distribution; cited from earlier work
[5] = high QC: spiked 160 ng mL^−1 (PLTR 4000 ng mL^−1)
[6] = low QC: spiked 0.6 ng mL^−1 (PLTR 15 ng mL^−1)
[7] = medium QC: spiked 10 ng mL^−1 (PLTR 250 ng mL^−1)

## O=C(/C=C/CCc1ccc2c(c1)OCO2)N1CCCCC1 [PPRA, piperanine]
[1]; 50 mg/kg
  AUC(0-inf): 137 ± 45.3 ng·h/mL
  AUC(0-t): 136 ± 45.6 ng·h/mL
  Cmax: 123 ± 57.6 ng/mL
  MRT: 2.43 ± 1.52 h
  Tmax: 0.18 ± 0.09 h
  half-life: 2.8 ± 1.71 h
[2]; [5]
  Stability, autosampler (20 °C, 4 h), RE: −9.38%
  Stability, long-term (−80 °C, 30 d), RE: −6.25%
  Stability, short-term (4 °C, 48 h), RE: −8.33%
  Stability, three freeze–thaw cycles, RE: −4.79%
[2]; [6]
  Stability, autosampler (20 °C, 4 h), RE: −2.28%
  Stability, long-term (−80 °C, 30 d), RE: 0.94%
  Stability, short-term (4 °C, 48 h), RE: −3.50%
  Stability, three freeze–thaw cycles, RE: 4.67%
[2]; [7]
  Stability, autosampler (20 °C, 4 h), RE: 7.33%
  Stability, long-term (−80 °C, 30 d), RE: 6.33%
  Stability, short-term (4 °C, 48 h), RE: 10.00%
  Stability, three freeze–thaw cycles, RE: 7.33%
[3]
  AUC(0-inf): 230 ± 150 ng·h/mL
  AUC(0-t): 225 ± 155 ng·h/mL
  Cmax: 160 ± 120 ng/mL
  MRT: 3.72 ± 1.3 h
  Tmax: 0.18 ± 0.09 h
  half-life: 4.16 ± 1.32 h

## O=C(/C=C/C=C/c1ccc2c(c1)OCO2)N1CCCCC1 [PPR, piperine]
[1]; 25 mg/kg
  AUC(0-inf): 7120 ± 1770 ng·h/mL
  AUC(0-t): 7110 ± 1770 ng·h/mL
  Cmax: 825 ± 241 ng/mL
  MRT: 6.27 ± 0.56 h
  Tmax: 2.95 ± 2.06 h
  half-life: 2.41 ± 0.34 h
[1]; 50 mg/kg
  AUC(0-t): 9700 ± 2670 ng·h/mL
  Cmax: 978 ± 214 ng/mL
  MRT: 5.99 ± 0.63 h
  Tmax: 4 ± 1.41 h
  half-life: 3.65 ± 3.45 h
[2]; [5]
  Stability, autosampler (20 °C, 4 h), RE: −5.00%
  Stability, long-term (−80 °C, 30 d), RE: 0.21%
  Stability, short-term (4 °C, 48 h), RE: −2.92%
  Stability, three freeze–thaw cycles, RE: 0.42%
[2]; [6]
  Stability, autosampler (20 °C, 4 h), RE: −2.67%
  Stability, long-term (−80 °C, 30 d), RE: −7.44%
  Stability, short-term (4 °C, 48 h), RE: −4.06%
  Stability, three freeze–thaw cycles, RE: −5.06%
[2]; [7]
  Stability, autosampler (20 °C, 4 h), RE: 7.67%
  Stability, long-term (−80 °C, 30 d), RE: 10.33%
  Stability, short-term (4 °C, 48 h), RE: 11.33%
  Stability, three freeze–thaw cycles, RE: 9.67%
[3]
  Cmax: 1000 ± 146 ng/mL
  MRT: 6.83 ± 0.44 h
  Tmax: 4.8 ± 2.28 h
  half-life: 3.4 ± 2.15 h
[4]
  Crossing of the blood–brain barrier: could cross the blood–brain barrier

## CC(C)CNC(=O)/C=C/C=C/c1ccc2c(c1)OCO2 [PPL, piperlonguminine]
[1]; 50 mg/kg
  AUC(0-inf): 245 ± 57.5 ng·h/mL
  AUC(0-t): 242 ± 57.2 ng·h/mL
  Cmax: 97.3 ± 18 ng/mL
  MRT: 2.98 ± 0.84 h
  Tmax: 0.45 ± 0.21 h
  half-life: 2.42 ± 1.23 h
[2]; [5]
  Stability, autosampler (20 °C, 4 h), RE: −5.63%
  Stability, long-term (−80 °C, 30 d), RE: −1.04%
  Stability, short-term (4 °C, 48 h), RE: −3.75%
  Stability, three freeze–thaw cycles, RE: 0.63%
[2]; [6]
  Stability, autosampler (20 °C, 4 h), RE: −4.78%
  Stability, long-term (−80 °C, 30 d), RE: −4.78%
  Stability, short-term (4 °C, 48 h), RE: −9.22%
  Stability, three freeze–thaw cycles, RE: −12.61%
[2]; [7]
  Stability, autosampler (20 °C, 4 h), RE: 5.33%
  Stability, long-term (−80 °C, 30 d), RE: 8.00%
  Stability, short-term (4 °C, 48 h), RE: 7.33%
  Stability, three freeze–thaw cycles, RE: 6.67%
[3]
  AUC(0-inf): 318 ± 123 ng·h/mL
  AUC(0-t): 302 ± 116 ng·h/mL
  Cmax: 89.1 ± 41.7 ng/mL
  MRT: 4.6 ± 1.33 h
  Tmax: 0.45 ± 0.11 h
  half-life: 3.68 ± 1.32 h
[4]
  Crossing of the blood–brain barrier: could cross the blood–brain barrier
